The results in this text go back to ChEMBL document CHEMBL1129798, “Analogues of 10-deazaaminopterin and 5-alkyl-5,10-dideazaaminopterin with the 4-substituted 1-naphthoyl group in the place of 4-substituted benzoyl” (J Med Chem, 1996).

One test concerns HL-60. Kind of test: In vitro cell growth inhibitory activity against HL60 cell line. In kind it is functional, cell-based. The note with it: Homo sapiens.
A further test has as its system L1210. Kind of test: In vitro cell growth inhibitory activity against L1210 cell line. The note with it: Mus musculus. It counts as functional, cell-based.
The subject of test [1] is Mus musculus. The test can be described thus: Compound was compared with MTX for in vivo activity against mammary adenocarcinoma E0771 infected mice at a dose of 24 mg/kg; T/C Treated to Control. In kind it is functional. The essentials: (§1)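 E0771 mammary adenocarcinoma carried in mice, five mice per test group, with an untreated control group. Dosage is given in mg/kg. Average body weight change (g) and average tumor volume (mm3) were recorded at day 10. T/C is expressed relative to the control group.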

Test [2] has as its system Mus musculus. Kind of test: Compound was compared with MTX for in vivo activity against mammary adenocarcinoma E0771 infected mice at a dose of 48 mg/kg; T/C Treated to Control. It counts as functional. The procedure, abridged:
as §1

Another test deals with CCRF S-180. The test can be described thus: In vitro cell growth inhibitory activity against S180 cell line. It counts as functional, cell-based. The note with it: Mus musculus.

`Nc1nc(N)c2nc(CCc3ccc(C(=O)NC(CCC(=O)O)C(=O)O)c4ccccc34)cnc2n1` (stereo unspecified): the concentration for half-maximal inhibition (IC50) with HL-60 was 1.1 nM; with L1210 it was 1.5 nM; in the test on CCRF S-180, 1.7 nM. Also, the figures for the T/C in the test on Mus musculus [1] and with Mus musculus [2] were 96% and 52%, respectively.

As to `Cc1c(CCc2ccc(C(=O)NC(CCC(=O)O)C(=O)O)c3ccccc23)cnc2nc(N)nc(N)c12` (stereo unspecified), the values for the IC50 with HL-60, with L1210 and with CCRF S-180 were 9.4 nM, 8.8 nM and 29 nM, respectively.

Regarding `CCc1c(CCc2ccc(C(=O)NC(CCC(=O)O)C(=O)O)c3ccccc23)cnc2nc(N)nc(N)c12` (stereo unspecified), the IC50 in the test with HL-60 was found to be 9.8 nM; with L1210, 9 nM; with CCRF S-180, 29 nM.

By IC50 is commonly meant the concentration that inhibits the measured activity by half. A lower IC50 goes with greater potency in that assay. A word on the T/C: it is the ratio of treated to control.
